Assay outcomes from PubChem.
The list is not random: actives were taken first. Their share in the collection is about 2.5%.
ADAM10 inh = ADAM10 inhibition, QFRET primary screen. recombinant ADAM10, EDANS/DABCYL FRET peptide cleavage, 3 h. O14672. inhibition, % at 7 µM. hit rate 0.62% among 370,000;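 active means inhibition above a per-campaign cutoff equal to the mean of compounds falling between control-based bounds plus 3 SD, cut at about 20% in these data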;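 further: 0% = DMSO wells while the 100% control is not disclosed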
NR2E3 ag-1 = activates human photoreceptor nuclear receptor NR2E3. Q9Y5X4. GST-NR2E3/biotin-RetCOR TR-FRET, 1536-well. inhibition of corepressor binding, % at 4.78 µM. hit rate 0.12% among 320,000;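 active means percent inhibition above the cutoff of mean plus 3 SD of all tested compounds, set per screening campaign, cut at about 20% in these data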;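 further: 0% = DMSO wells and 100% = biotin wells as full block of FRET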
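system = GST-tagged NR2E3 plus biotinylated RetCOR corepressor | input = 1.35 nM GST-NR2E3 | also added = 7 nM biotin-RetCOR | schedule = 5 h incubation at 4 °C | measured by = TR-FRET with europium anti-GST and streptavidin-D2, 340 nm excitation | read-out = percent loss of FRET ratio relative to control wells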
JMJD2C inh = inhibitors of human GASC-1 (JMJD2C) demethylase. Q9H3R0. GST-JMJD2C(1-420) H3K9me3 demethylation, DELFIA europium. inhibition, % at 2.35 µM. hit rate 0.069% among 330,000. AID 2099;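 active means more than half of a compound's replicate wells show inhibition beyond 50%, single wells judged on their own value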;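 further: signal counts dimethyl H3K9 product captured on neutravidin plate; 0% = median of DMSO wells and 100% = 0.3 times that DMSO median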
Target sequence (Q9H3R0 1-420 limits assumed): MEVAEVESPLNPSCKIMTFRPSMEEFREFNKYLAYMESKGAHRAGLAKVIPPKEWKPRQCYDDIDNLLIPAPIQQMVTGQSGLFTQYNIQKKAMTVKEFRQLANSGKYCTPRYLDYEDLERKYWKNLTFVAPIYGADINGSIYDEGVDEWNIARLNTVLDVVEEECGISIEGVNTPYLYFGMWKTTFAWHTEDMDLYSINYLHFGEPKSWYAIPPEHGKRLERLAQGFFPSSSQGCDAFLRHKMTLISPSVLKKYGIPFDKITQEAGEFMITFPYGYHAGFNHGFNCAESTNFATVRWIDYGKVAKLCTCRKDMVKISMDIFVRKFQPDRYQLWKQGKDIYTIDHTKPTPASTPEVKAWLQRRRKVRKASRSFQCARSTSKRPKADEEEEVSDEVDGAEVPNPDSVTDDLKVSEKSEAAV
NR2E3 ag-2 = agonists of human NR2E3 nuclear receptor | CHO-S Gal4-NCOR/VP16-NR2E3 two-hybrid, luciferase | inhibition of corepressor binding, % at 3.98 µM | Q9Y5X4 | AID 602229 | hit rate 0.35% among 360,000;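 active means inhibition above the mean of all tested compounds plus 3 SD, cut at about 70% in these data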;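 further: 0% = DMSO with NR2E3 transfected cells and 100% = cells lacking NR2E3 construct; higher means lower luciferase signal from less NR2E3 corepressor binding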
KLK7 zymogen act = proKLK7 (human) activation, primary screen; P49862; purified proKLK7, EDANS-DABCYL substrate fluorescence; 100% is mature enzyme control, 0% vehicle; activation, % at 7 µM; hit rate 0.9% among 370,000; AID 652039;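 active means activation above the mean of all tested compounds plus 3 SD, computed per campaign excluding outliers beyond control limits, cut at about 13% in these data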
Target sequence (P49862 whole entry, looked up): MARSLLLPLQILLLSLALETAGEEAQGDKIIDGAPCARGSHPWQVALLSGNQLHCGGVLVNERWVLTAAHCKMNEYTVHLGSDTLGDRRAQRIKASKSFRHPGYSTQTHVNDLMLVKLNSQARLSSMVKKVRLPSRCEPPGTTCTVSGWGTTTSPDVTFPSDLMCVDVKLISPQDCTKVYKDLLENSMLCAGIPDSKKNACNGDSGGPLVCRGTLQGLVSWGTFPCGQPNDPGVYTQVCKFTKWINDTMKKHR
ADAM17 inh = inhibits human ADAM17; hit rate 0.83% among 370,000; recombinant ADAM17, EDANS/DABCYL FRET peptide cleavage; inhibition, % at 6.95 µM; AID 720648;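 active means inhibition above the mean of compounds lying between control limits plus 3 SD, set per campaign, cut at about 8.5% in these data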;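 further: 0% = DMSO-only wells as the low control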
KLK7 act conf = proKLK7 activation, confirmation; activation, % at 7 µM; AID 686949; hit rate 68% among 3,200; shares compounds with KLK7 zymogen act; purified proKLK7, EDANS-DABCYL substrate fluorescence; scaled: vehicle 0, mature enzyme 100;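 active means activation, as change over the incubation, above the mean of all tested compounds plus 3 SD, cut at about 13% in these data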
EDANS-DABCYL int = fluorescence interference counter-screen for KLK7 activators. shares compounds with KLK7 zymogen act. EDANS-DABCYL substrate fluorescence interference, no enzyme, 4 h; solvent 0%, active enzyme control 100%. activation, % at 7 µM. hit rate 80% among 3,200;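 active means activation above the all-compound mean plus 3 SD, ignoring values outside control-based bounds, cut at about 4.8% in these data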;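 further: value is the 4 h activation minus the activation read at time zero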
An asterisk follows results filed as active; i = inactive; · = not tested or not shown.

SMILES	ADAM10 inh	NR2E3 ag-1	JMJD2C inh	NR2E3 ag-2	KLK7 zymogen act	ADAM17 inh	KLK7 act conf	EDANS-DABCYL int
CC(=O)Nc1ccc2c3c(cccc13)C(=O)N(c1ccccc1)C2=O	i	3	14	0	59*	i	65*	71*
COc1ccc(S(=O)(=O)N(CC(=O)NCc2ccccn2)Cc2ccccc2)cc1	-5	4	0	-5	0	-2	·	·
O=C(c1cc2c(ccc3ccccc32)oc1=O)N1CCN(CCO)CC1	i	3	-9	-27	26*	-322	9	9.8*
CCOc1ccccc1Oc1c(C)oc2cc(OC(=O)c3ccco3)ccc2c1=O	-369	1	2	-10	28*	-129	272*	238*
C=CCN(CC=C)c1nc2ccccc2nc1C(C#N)C(=O)OCCOC (stereo unspecified)	i	2	2	13	43*	-415	20*	18*
Nc1nc2ncccc2cc1C(=O)NC1CCCCC1	i	·	·	-23	24*	-473	20*	25*
COc1ccc2cc3cc(C(=O)NCc4ccco4)oc3nc2c1	i	1	5	-1	49*	i	-43	-26
Cc1coc2c1c(C)cc1oc(=O)c(Cc3ccccc3)c(C)c12	-4	10	10	1	0	-3	·	·
CC[C@]12c3[nH]c4cc(-c5ccco5)ccc4c3CCN1C(=O)[C@@H](CC(=O)NCCCN(C)C)C[C@@H]2C(=O)N1CCN(C(=O)C2CC2)CC1	-279	·	·	-11	64*	-63	52*	66*
COc1ccccc1-c1coc2c(CN(C)C)c(O)ccc2c1=O	i	1	5	-18	50*	i	78*	70*
CSc1ccc(/C=C/C(=O)OCC(=O)NCC2CCCO2)cc1 (stereo unspecified)	i	2	·	-7	18*	-313	14*	16*
Cc1ccc(C)c(OCC(=O)NCC2COc3ccccc3O2)c1 (stereo unspecified)	-3	4	7	15	-1	-2	·	·
O=C(CSc1nc2ccccc2s1)NNC(=S)Nc1ccc(Cl)cc1	14	-1	-14	-8	0	7	·	·
N#C/C(=N\Nc1ccc(F)cc1)C(=N)N1CCCCC1	10	0	3	-164	0	-5	·	·
COc1ccc(/C=C(\C#N)C(=O)NCc2ccccc2)cc1	6	0	2	-1	38*	-1	-187	-241
COc1ccc(S(=O)(=O)NNC(=O)C(=O)NNc2ccccn2)cc1	5	1	10	0	1	-2	·	·
Cc1c(O)c(CN2CCCCC2)cc2c3c(c(=O)oc12)CCC3	i	1	7	-11	44*	i	73*	76*
O=C1NC[C@H](CCCCN2C[C@H](Cc3ccc(O)cc3)N(CC3CCCCC3)C(=O)C2=O)N(Cc2ccccc2)C1=O	-2	·	·	-19	0	-2	·	·
Cc1ccc(-c2nnc(N(C)C(=O)c3cccnc3)s2)cn1	-3	1	2	0	3	-2	·	·
Fc1ccc2c(c1)c1n[nH]c(=S)nc1n2CCc1ccccc1	0	·	56	-25	1	-5	·	·
O=C(Nc1cccc(-c2cn3cccnc3n2)c1)c1cccs1	i	2	-7	-36	8	i	·	·
COc1ccc(OCC(O)CNS(=O)(=O)c2cccs2)cc1 (stereo unspecified)	-1	-1	13	-32	0	-3	·	·
OC1CCCN(Cc2c3ccccc3cc3ccccc23)C1 (stereo unspecified)	i	-4	-1	-17	15*	-188	-2	-2
Cc1cc(NCCCO)n2c(nc3ccccc32)c1C#N	i	0	1	-39	15*	-203	51*	70*
COCCCNC(=O)c1c(N)n(-c2cccc(S(N)(=O)=O)c2)c2nc3ccccc3nc12	i	4	4	9	20*	i	-20	-66
SMILES	ADAM10 inh	NR2E3 ag-1	JMJD2C inh	NR2E3 ag-2	KLK7 zymogen act	ADAM17 inh	KLK7 act conf	EDANS-DABCYL int
CC1CC(C)CN(CCCNC(=O)c2cc3c(s2)-c2ccccc2OC3)C1 (stereo unspecified)	i	3	1	-9	44*	i	-37	-60
CCN(CC)S(=O)(=O)c1cccc(NC(=O)CC2CCCC2)c1	0	0	2	0	0	0	·	·
CCOc1ccccc1Oc1c(C)oc2c(CN3CCN(CCO)CC3)c(O)ccc2c1=O	i	4	3	-2	129*	i	68*	66*
COC(=O)c1ccccc1NC(=O)CCCOc1cc(=O)n(C)c2ccccc12	-15	·	·	-38	0	1	·	·
O=c1oc2cc(OCc3c(F)c(F)c(F)c(F)c3F)ccc2cc1-c1ccccn1	-70	-3	-9	-10	-2	-18	·	·
COc1ccccc1-c1nnc(N(C)C(=O)C2CCCO2)s1 (stereo unspecified)	-119	1	-11	-2	18*	-37	26*	26*
CNc1cc(C)c(C#N)c2nc3ccccc3n12	i	1	14	-4	33*	i	93*	77*
COc1ccc(CN(C)C(=O)c2ccc(NC(=O)CC3SC(N4CCCCC4)=NC3=O)cc2)c(OC)c1 (stereo unspecified)	-14	·	·	-12	0	-2	·	·
O=C(OCCN1CCN(C2CN(Cc3cn(Cc4cccc(F)c4)nn3)S(=O)(=O)C2)CC1)c1cc2ccccc2o1 (stereo unspecified)	-4	·	·	·	0	-2	·	·
O=C(c1cccc(-c2cccc3nccn23)c1)N1CCOCC1	-63	·	·	-22	0	-20	·	·
c1cncc(C2Nc3ccccc3-c3nc4ccccc4n32)c1 (stereo unspecified)	i	-3	7	27	56*	i	5	5.7*
C#CCn1c2ccccc2c(=O)n1CCOc1ccccc1OC	-11	·	·	·	0	-3	·	·
